# Measured values from ChEMBL document CHEMBL1123016, “Synthesis and biological activities of analogues of angiotensins II and III containing O-methyltyrosine and D-tryptophan” (J Med Chem, 1985).
# Square brackets hold non-standard residues; d marks the D form. Peptide text beside a SMILES is read from it. Sar = CNCC(=O)O
# Tests used:
# [1] = species on record: Rattus norvegicus; experiment: Compound was tested for agonist activity in rat isolated uterus assay; type: functional
# How it was run: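 Uteri from diethylstilbestrol-primed female Sprague-Dawley rats (150-250 g). Peptides were stored lyophilized at -20 °C, with 1 mg/mL stock solutions made weekly and assay dilutions made daily. Tissue was challenged every 12 min. Agonist activity is expressed relative to ANG II = 100%, as mean ± SEM with the number of animals.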
# [2] = species on record: Rattus norvegicus; experiment: Compound was tested for antagonist activity in rat isolated uterus assay; pA2 is the negative logarithm of the concentration of antagonist that reduces the response to an ED50 dose of angiotensin II to the response to half the ED50 dose; type: functional; conditions: read-out: pA2 (converted)
# How it was run: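 Isolated uterus from diethylstilbestrol-primed female Sprague-Dawley rats (150-250 g), challenged every 12 min. Antagonist was given 2 min before an ED50 dose of ANG II. Where antagonism appeared non-competitive, each tissue received a single "pA2 dose" and the ANG II response was measured after 2 min (mean of four determinations). Otherwise values are mean ± SEM (number of animals).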
smiles,measurement,setting,value
CC[C@H](C)[C@H](NC(=O)[C@H](Cc1ccc(OC)cc1)NC(=O)[C@@H](NC(=O)[C@H](CCCN=C(N)N)NC(=O)CNC)C(C)C)C(=O)N[C@@H](Cc1c[nH]cn1)C(=O)N1CCC[C@H]1C(=O)N[C@@H](Cc1ccccc1)C(=O)O,Activity,[1],<0.1%
same,Kb,[2],0.00794 µM
CC[C@H](C)[C@H](NC(=O)[C@H](Cc1ccc(O)cc1)NC(=O)[C@@H](NC(=O)[C@@H](N)CCCN=C(N)N)C(C)C)C(=O)N[C@@H](Cc1c[nH]cn1)C(=O)N1CCC[C@H]1C(=O)N[C@@H](Cc1c[nH]c2ccccc12)C(=O)O,Activity,[1],<0.1%
same,Kb,[2],0.2 µM
CC[C@H](C)[C@H](NC(=O)[C@@H]1CCCN1C(=O)[C@H](Cc1c[nH]cn1)NC(=O)[C@@H](NC(=O)[C@H](Cc1ccc(OC)cc1)NC(=O)[C@@H](NC(=O)[C@H](CCCN=C(N)N)NC(=O)CNC)C(C)C)[C@@H](C)CC)C(=O)O,Activity,[1],<0.1%
same,Kb,[2],0.0631 µM
CC[C@H](C)[C@H](NC(=O)[C@H](Cc1ccc(OC)cc1)NC(=O)[C@@H](NC(=O)[C@@H](N)CCCN=C(N)N)C(C)C)C(=O)N[C@@H](Cc1c[nH]cn1)C(=O)N1CCC[C@H]1C(=O)N[C@@H](Cc1ccccc1)C(=O)O,Activity,[1],<0.1%
same,Kb,[2],> 1 µM
CC[C@H](C)[C@H](NC(=O)[C@H](Cc1ccc(OC)cc1)NC(=O)[C@@H](NC(=O)[C@H](CCCN=C(N)N)NC(=O)CNC)C(C)C)C(=O)N[C@@H](Cc1c[nH]cn1)C(=O)N1CCC[C@H]1C(=O)N[C@@H](Cc1c[nH]c2ccccc12)C(=O)O,Activity,[1],<0.1%
same,Kb,[2],0.0794 µM
CC[C@H](C)[C@H](NC(=O)[C@H](Cc1ccc(OC)cc1)NC(=O)[C@@H](NC(=O)[C@@H](N)CCCN=C(N)N)C(C)C)C(=O)N[C@@H](Cc1c[nH]cn1)C(=O)N1CCC[C@H]1C(=O)N[C@@H](Cc1c[nH]c2ccccc12)C(=O)O,Activity,[1],<0.1%
same,Kb,[2],> 1 µM
CC[C@H](C)[C@H](NC(=O)[C@@H]1CCCN1C(=O)[C@H](Cc1c[nH]cn1)NC(=O)[C@@H](NC(=O)[C@H](Cc1ccc(OC)cc1)NC(=O)[C@@H](NC(=O)[C@@H](N)CCCN=C(N)N)C(C)C)[C@@H](C)CC)C(=O)O,Activity,[1],<0.1%
same,Kb,[2],> 1 µM
CC[C@H](C)[C@H](NC(=O)[C@H](Cc1ccc(O)cc1)NC(=O)[C@@H](NC(=O)[C@H](CCCN=C(N)N)NC(=O)CNC)C(C)C)C(=O)N[C@@H](Cc1c[nH]cn1)C(=O)N1CCC[C@H]1C(=O)N[C@@H](Cc1c[nH]c2ccccc12)C(=O)O,Activity,[1],<0.1%
same,Kb,[2],0.02 µM
CC[C@H](C)[C@H](NC(=O)[C@@H]1CCCN1C(=O)[C@H](Cc1c[nH]cn1)NC(=O)[C@@H](NC(=O)[C@H](Cc1ccc(O)cc1)NC(=O)[C@@H](NC(=O)[C@H](CCCN=C(N)N)NC(=O)CNC)C(C)C)[C@@H](C)CC)C(=O)O,Activity,[1],<0.1%
same,Kb,[2],0.002 µM
CC[C@H](C)[C@H](NC(=O)[C@H](Cc1c[nH]c2ccccc12)NC(=O)[C@@H](NC(=O)[C@@H](N)CCCN=C(N)N)C(C)C)C(=O)N[C@@H](Cc1c[nH]cn1)C(=O)N1CCC[C@H]1C(=O)N[C@@H](Cc1ccccc1)C(=O)O (H-RVWIHPF-OH),Activity,[1],<0.1%
same,Kb,[2],> 1 µM
CC[C@H](C)[C@H](NC(=O)[C@@H]1CCCN1C(=O)[C@H](Cc1c[nH]cn1)NC(=O)[C@@H](NC(=O)[C@H](Cc1c[nH]c2ccccc12)NC(=O)[C@@H](NC(=O)[C@@H](N)CCCN=C(N)N)C(C)C)[C@@H](C)CC)C(=O)O (H-RVWIHPI-OH),Activity,[1],<0.1%
same,Kb,[2],> 1 µM
CC[C@H](C)[C@H](NC(=O)[C@H](Cc1c[nH]c2ccccc12)NC(=O)[C@@H](NC(=O)[C@H](CCCN=C(N)N)NC(=O)CNC)C(C)C)C(=O)N[C@@H](Cc1c[nH]cn1)C(=O)N1CCC[C@H]1C(=O)N[C@@H](Cc1ccccc1)C(=O)O (H-[Sar]RVWIHPF-OH),Activity,[1],<0.1%
same,Kb,[2],> 1 µM
